Laboratory results published in ChEMBL document CHEMBL1123529, “Analogues of substance P. Peptides containing D-amino acid residues in various positions of substance P and displaying agonist or receptor selective antagonist effects” (1986).

Assays:
[1] = biological target: Substance-P receptor (Cavia porcellus) (UniProt P30547); experiment: Antagonistic activity against Substance P receptor in guinea pig ileum at concentration of 100 uM.; assay type: functional, tissue-based
Outline: (§1)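 Distal ileum from Dunkin-Hartley guinea pigs (300-350 g, both sexes) in a Krebs organ bath at 37 °C, gassed with 95% O2/5% CO2. Agonist (SP or SP(6-11)) dose-response curves run on a 3-min cycle with 1-min contact, with and without antagonist. Dose ratio = agonist EC50 with antagonist / EC50 alone. At least two preparations per compound; ratios below 2 taken as insignificant.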

[2] = biological target: Substance-P receptor (Cavia porcellus) (UniProt P30547); experiment: Antagonistic activity against Substance P(6-11) receptor in guinea pig ileum at concentration of 100 uM.; assay type: functional, tissue-based; outline: as §1
[3] = biological target: Substance-P receptor (Cavia porcellus) (UniProt P30547); experiment: Evaluated in vitro for percent agonist activity in guinea pig ileum (substance P receptor); assay type: functional, tissue-based
[4] = biological target: Substance-P receptor (Cavia porcellus) (UniProt P30547); experiment: Antagonistic activity against Substance P(6-11) receptor in guinea pig ileum at concentration of 5 uM.; assay type: functional, tissue-based; outline: as §1
[5] = biological target: Substance-P receptor (Rattus norvegicus) (UniProt P14600); experiment: Antagonistic activity against Substance P(6-11) receptor in rat spinal cord at concentration of 5 uM.
Sequence of Substance-P receptor (Rattus norvegicus) (P14600 whole entry, looked up): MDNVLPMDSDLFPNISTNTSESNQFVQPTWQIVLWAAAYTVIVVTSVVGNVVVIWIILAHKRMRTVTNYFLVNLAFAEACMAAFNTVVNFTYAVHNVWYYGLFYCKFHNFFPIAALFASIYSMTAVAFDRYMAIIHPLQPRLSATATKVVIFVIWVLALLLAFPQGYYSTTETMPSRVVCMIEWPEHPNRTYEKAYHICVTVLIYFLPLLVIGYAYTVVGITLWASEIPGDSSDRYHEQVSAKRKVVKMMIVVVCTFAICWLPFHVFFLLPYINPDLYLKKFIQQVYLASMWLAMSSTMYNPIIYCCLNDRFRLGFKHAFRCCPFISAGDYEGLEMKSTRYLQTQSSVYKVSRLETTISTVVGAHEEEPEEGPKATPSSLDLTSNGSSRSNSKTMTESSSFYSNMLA

[6] = biological target: Substance-P receptor (Rattus norvegicus) (UniProt P14600); experiment: Antagonistic activity against Substance P(6-11) receptor in rat spinal cord at concentration of 50 uM.
[7] = biological target: Substance-P receptor (Rattus norvegicus) (UniProt P14600); experiment: Antagonistic activity against Substance P receptor in rat spinal cord at concentration of 5 uM.
[8] = biological target: Substance-P receptor (Cavia porcellus) (UniProt P30547); experiment: Antagonistic activity against Substance P receptor in guinea pig ileum at concentration of 5 uM.; assay type: functional, tissue-based; outline: as §1
[9] = biological target: Metabotropic glutamate receptor 3 (Rattus norvegicus) (UniProt P31422); experiment: Antagonistic activity against Glutamate receptor in rat spinal cord at concentration of 5 uM.; assay type: functional, tissue-based
Sequence of Metabotropic glutamate receptor 3 (Rattus norvegicus) (P31422 23-879 limits assumed): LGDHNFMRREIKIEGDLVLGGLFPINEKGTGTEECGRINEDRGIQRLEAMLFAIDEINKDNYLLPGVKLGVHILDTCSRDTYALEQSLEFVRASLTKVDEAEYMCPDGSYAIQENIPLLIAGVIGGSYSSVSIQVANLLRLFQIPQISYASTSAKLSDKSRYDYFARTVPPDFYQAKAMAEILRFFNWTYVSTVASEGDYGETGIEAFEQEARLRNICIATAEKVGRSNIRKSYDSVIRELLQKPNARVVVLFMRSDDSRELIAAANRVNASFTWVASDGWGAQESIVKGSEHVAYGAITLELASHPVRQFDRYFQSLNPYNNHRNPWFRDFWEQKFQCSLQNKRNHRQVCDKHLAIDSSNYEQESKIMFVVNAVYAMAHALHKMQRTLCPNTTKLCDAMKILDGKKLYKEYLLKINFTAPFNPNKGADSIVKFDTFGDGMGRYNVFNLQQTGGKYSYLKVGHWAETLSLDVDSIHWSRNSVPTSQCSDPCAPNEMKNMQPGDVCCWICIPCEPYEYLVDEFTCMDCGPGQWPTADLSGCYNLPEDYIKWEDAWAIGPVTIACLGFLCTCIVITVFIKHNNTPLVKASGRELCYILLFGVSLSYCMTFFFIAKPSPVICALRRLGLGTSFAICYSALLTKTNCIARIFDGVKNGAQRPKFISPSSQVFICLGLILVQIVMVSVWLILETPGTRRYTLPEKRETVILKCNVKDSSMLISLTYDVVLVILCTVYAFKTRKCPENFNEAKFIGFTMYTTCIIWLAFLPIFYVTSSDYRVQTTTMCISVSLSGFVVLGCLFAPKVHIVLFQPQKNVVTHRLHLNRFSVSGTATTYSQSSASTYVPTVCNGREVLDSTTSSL
Outline: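 Neonatal hemisectioned spinal cord from Wistar rats (Alderley Park strain, 2-7 days old), anaesthetised with intraperitoneal urethane (25% w/v, […]) and then decapitated. Cord superfused with oxygenated medium at 1 mL/min. Agonist (SP, SP(6-11), glutamate or carbachol) applied as 2-mL doses in the superfusate. Antagonist superfused for at least 15 min before agonists were retested. Read-out: % change in ventral root–cord DC potential response amplitude.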

[10] = In vitro antagonistic activity against Substance P on guinea pig ileum at concentration of 10 uM.; assay type: functional, Cavia porcellus
Outline: (§2)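 Dose-response curves used a 3-min cycle with 1-min contact and washout, with SP or SP(6-11)-hexapeptide as agonist. Dose ratio is the agonist EC50 with antagonist divided by the EC50 alone. At least two preparations per compound; ratios under 2 were considered insignificant.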

[11] = In vitro antagonistic activity against Substance P(6-11) in guinea pig ileum at concentration of 10 uM.; assay type: functional, Cavia porcellus; outline: as §2
[12] = biological target: Substance-P receptor (Rattus norvegicus) (UniProt P14600); experiment: Antagonistic activity against Substance P receptor in rat spinal cord at concentration of 50 uM.

Sequence of Substance-P receptor (Cavia porcellus) (P30547 whole entry): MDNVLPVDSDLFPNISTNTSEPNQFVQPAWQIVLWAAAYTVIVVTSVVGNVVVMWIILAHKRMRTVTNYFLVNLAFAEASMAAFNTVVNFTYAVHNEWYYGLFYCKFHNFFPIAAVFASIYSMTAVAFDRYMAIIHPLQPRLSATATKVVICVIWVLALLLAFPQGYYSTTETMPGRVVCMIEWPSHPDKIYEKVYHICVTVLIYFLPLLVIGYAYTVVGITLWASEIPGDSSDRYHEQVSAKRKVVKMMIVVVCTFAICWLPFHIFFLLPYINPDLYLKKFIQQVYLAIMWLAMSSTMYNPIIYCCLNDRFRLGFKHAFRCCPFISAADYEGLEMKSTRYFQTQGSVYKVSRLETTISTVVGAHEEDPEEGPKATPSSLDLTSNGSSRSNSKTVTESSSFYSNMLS

Activity [1] | Activity [2] | SP [3] | Activity [4] | Change in amplitude response [5] | Change in amplitude response [6] | Change in amplitude response [7] | Activity [8] | Change in amplitude response [9] | Change in amplitude response [12] | SMILES | Activity [10] | Activity [11]
< 2 dose ratio | < 2 dose ratio | < 0.0001% |  |  |  |  |  |  |  | COC(=O)[C@@H](CCSC)NC(=O)[C@H](CC(C)C)NC(=O)CNC(=O)[C@H](Cc1c[nH]c2ccccc12)NC(=O)[C@@H](Cc1c[nH]c2ccccc12)NC(=O)[C@H](CCC(N)=O)NC(=O)[C@H](CCC(N)=O)NC(=O)[C@@H]1CCCN1C(=O)[C@H](CCCCN)NC(=O)[C@@H]1CCCN1C(=O)[C@@H](N)CCCN=C(N)N |  | 
 |  |  | 3.4 dose ratio | -62% | -100% | 21% | 6.3 dose ratio | -20% | 16% | CSCC[C@@H](NC(=O)[C@H](CC(C)C)NC(=O)[C@@H](Cc1c[nH]c2ccccc12)NC(=O)C(Cc1ccccc1)NC(=O)[C@@H](Cc1c[nH]c2ccccc12)NC(=O)[C@H](CCC(N)=O)NC(=O)[C@H](CCC(N)=O)NC(=O)C1CCCN1C(=O)[C@H](CCCCN)NC(=O)C1CCCN1C(=O)[C@@H](N)CCCN=C(N)N)C(=O)O (stereo in doubt) | 5.3 dose ratio | 4.3 dose ratio
